Screening data from PubChem BioAssay.
Cneo AK release: Cryptococcus neoformans cell lysis inducers, primary screen, AK release luminescence, single concentration; C. neoformans lysis, adenylate kinase release luminescence, 4 h; normalised: neutral wells 0, clomiphene wells 100; lysis activity, % at 15 µM; hit rate 0.2% among 360,000;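 active = mean lysis activity across replicates of at least 80%, whatever share of replicates individually reach that level; inactive = mean lysis activity below 80%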
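Assay system: Cryptococcus neoformans yeast cells / Dosing: single-point compound dose / Timing: 4 h at 37 °C static, read 1 h later / Measured by: luminescence of released adenylate kinase using an AK detection reagent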
miR122 inh: miR-122 Renilla sensor signal increase in Huh7, primary screen, miR-122 inhibitor project, cell-based, single point, plate reader | activation (reporter increase), % at 12.5 µM | hit rate 0.3% among 340,000 | Huh7 miR-122 Renilla luciferase sensor, 48 h; neutral wells = 0, positive control = 100;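 active = mean replicate activation score at least 90 and every replicate individually at or above 90; inconclusive = only one of the two criteria met; inactive = neither criterion met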;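 note: higher luciferase means less miR-122 activity so hits act as miR-122 inhibitors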
PglD inh: C. jejuni PglD acetyltransferase inhibitors, primary screen, biochemical, DTNB colorimetric, single point; UDP-N-acetylbacillosamine N-acetyltransferase PglD (Campylobacter jejuni); purified PglD enzyme, DTNB colorimetric CoA detection; inhibition, % at 12.5 µM; hit rate 0.098% among 360,000; in the data active = inhibition above about 16%, passing the limit was not always enough; inconclusive = no clear call, values can overlap the other calls
CAL PDZ FP-1: untagged CAL PDZ binding inhibitors, primary screen, biochemical, fluorescence polarization, HTS; inhibition, % at 24.9 µM; purified CAL PDZ, TMR-peptide fluorescence polarization, 1 h; hit rate 0.92% among 300,000; Golgi-associated PDZ and coiled-coil motif-containing protein (Homo sapiens), Q9HD26;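 active = mean inhibition of at least 30% with at least half of replicates also reaching 30%; inconclusive = no clear call, values can overlap the other calls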
CAL PDZ FP-2: CAL PDZ peptide-binding inhibitors, primary screen, biochemical, fluorescence polarization, Cer-tagged CAL PDZ, HTS. purified CAL PDZ, TMR-peptide fluorescence polarization, 1 h. Golgi-associated PDZ and coiled-coil motif-containing protein (Homo sapiens), Q9HD26. inhibition, % at 20 µM. hit rate 0.02% among 330,000;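 active = highest replicate inhibition of at least 40%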
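Material: tagged CAL PDZ protein CerCALP, purified; buffer or medium: sodium phosphate/NaCl buffer pH 7.4 with TCEP, IgG, Thesit; also added: fluorescent TMR peptide probe; schedule: 1 h incubation at room temperature before polarization reading; technique: fluorescence polarization from S- and P-plane intensities, G-factor corrected; control set: unlabelled peptide and DMSO controls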
Hits are given with their value; i = inactive; ? = inconclusive; nt = no result shown; [ ] = another dose, or the depositor's remark. A selection: hits, their analogues and other compounds. The true share with any hit is near 1.1%.

SMILES	Cneo AK release	miR122 inh	PglD inh	CAL PDZ FP-1	CAL PDZ FP-2
CCS(=O)(=O)NCC[C@@H]1CC[C@@H](NS(=O)(=O)c2cccc(F)c2)[C@@H](CO)O1	98	nt	i	nt	nt
CCNC(=S)NNC(=O)CC(C)C	nt	nt	nt	36	i
O=C1CSC(=S)N1/N=C/c1cc(Br)c(O)c(Br)c1	i	i	i	58.9	i
C[C@@H]1CCCCO[C@@H](CN(C)Cc2ccncc2)[C@H](C)CN([C@H](C)CO)C(=O)c2cc(NC(=O)Nc3ccc(F)cc3)ccc2O1	i	i	i	nt	nt
CCc1ccc(C(=O)Nc2ccc3c(c2)n(C)c(=O)n3C)cc1	i	i	i	nt	i
O=c1[nH]c2ccccc2cc1CN(CC1CCCO1)S(=O)(=O)c1ccccc1 (stereo unspecified)	i	i	i	66	i
Cc1noc(C)c1S(=O)(=O)N(C)C[C@H]1OCCCC[C@@H](C)Oc2ccc(NS(=O)(=O)c3cn(C)cn3)cc2C(=O)N([C@@H](C)CO)C[C@H]1C	i	i	i	nt	nt
Nc1ccc(-c2c3ccc(=O)cc-3oc3cc(O)ccc23)cc1C(=O)O	nt	nt	nt	41	i
Cc1ccc(C(=O)CCC(=O)NC2CCCC(C)C2C)cc1 (stereo unspecified)	i	i	i	90	i
COCC(=O)N1[C@H](CO)[C@@H](c2ccccc2)[C@@H]1CN(C)C(=O)c1cccnc1	i	i	i	nt	nt
C[C@@H]1CCCCO[C@H](CN(C)Cc2ccncc2)[C@@H](C)CN([C@@H](C)CO)C(=O)c2cc(NS(=O)(=O)c3ccc(F)cc3)ccc2O1	i	i	i	nt	nt
Cc1ccc(NS(=O)(=O)c2cccc(C(=O)N(C)Cc3cccs3)c2)cc1	i	100	i	i	i
Cc1nc(CN(C)C(=O)C2CCC(=O)N(CCc3cccc(F)c3)C2)cs1 (stereo unspecified)	i	i	i	57	i
Cc1ccc(Cn2c(=O)n(CCC(=O)NCc3ccc4c(c3)OCO4)c(=O)c3ccccc32)cc1	i	i	i	66	i
CC1CN(CCCCOc2ccc(Cl)c3ccccc23)CC(C)O1 (stereo unspecified)	i	i	i	43	i
Cc1ccc(N2CC(C(=O)Nc3ccc(N(C)C)cc3)CC2=O)cc1C (stereo unspecified)	i	i	i	60	i
C[C@H](CO)N1C[C@H](C)[C@H](CN(C)Cc2ccc3c(c2)OCO3)Oc2ncc(C#Cc3ccccc3)cc2C1=O	i	i	i	nt	nt
O=C(O)CC(NCc1ccco1)C(=O)OCCc1ccccc1 (stereo unspecified)	i	i	i	i	i
CN(C)/C=C/C(=O)c1ccc(F)cc1	nt	i	i	i	i
C/C=C/c1ccc([C@@H]2[C@@H](CNC(=O)C3CCC3)N(C(=O)NCCC)[C@H]2CO)cc1	103	i	i	nt	nt
COc1ccc(OCCOc2ccc(S(=O)(=O)N3CCCC3)cc2C(N)=O)cc1	i	i	i	i	i
COCC(=O)Nc1ccc2c(c1)C(=O)N(C)C[C@H](OC)[C@H](C)CN(Cc1ccccc1)[C@H](C)CO2	i	i	i	nt	nt
COc1cccc(S(=O)(=O)Nc2ccc3c(c2)[C@H]2C[C@@H](CC(=O)NCc4ccccc4F)O[C@H](CO)[C@H]2O3)c1	i	i	i	nt	nt
COc1ccc(-n2cc(CNCCc3nc(C)cc(C)n3)c(-c3ccccc3Cl)n2)cc1	94	i	i	i	i
CC(C)NC(=O)Nc1ccc2c(c1)CC(=O)N([C@H](C)CO)C[C@H](C)[C@H](CN(C)Cc1ccc(C(=O)Nc3ccccc3N)cc1)O2	nt	114[16.7 µM]	nt	nt	nt
COc1ccc(CN(C)C[C@@H]2Oc3c(NC(=O)Nc4cccc5ccccc45)cccc3C(=O)N([C@@H](C)CO)C[C@@H]2C)cc1	114	i	i	nt	nt
